Published values of several laboratories.
Compare with care: the assays were run in different laboratories. pKi: −log10 of the molar value.
Target: Sigma intracellular receptor 2 (Tmem97, Rattus norvegicus, UniProt Q5U3Y7)
Observed: ligand displacement
Technique: radioligand
Sequence (Q5U3Y7 1-176, as in one of the studies): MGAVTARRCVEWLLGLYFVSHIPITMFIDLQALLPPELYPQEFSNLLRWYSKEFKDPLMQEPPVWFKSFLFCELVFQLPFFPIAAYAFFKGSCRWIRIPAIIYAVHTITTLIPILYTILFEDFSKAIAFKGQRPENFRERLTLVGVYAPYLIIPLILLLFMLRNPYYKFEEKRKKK

Compound | conditions | pKi
COc1cc2c(cc1OC)CN(CCCCn1ccc3c(OC)cccc31)CC2 | cell membranes | 8.11
O=C(NCCN1CCCCC1)c1ccc(OCCCF)c(Br)c1 | cell membranes | 7.55
CN(C)C(=S)N/N=C1/C(=O)Nc2ccccc21 | cell membranes | < 5.00
COc1ccc2c(ccn2CCCCN2CCc3cc(OC)c(OC)cc3C2)c1 | cell membranes | 8.36
O=C(NCCN1CCCCC1)c1ccc(O)c(Br)c1 | cell membranes | < 5.00
COc1cc2c(cc1OC)CN(C(C)CCc1ccc(O)cc1)CC2 (stereo not shown) |  | 8.31
COc1cc2c(cc1OC)C(=O)N(CCCCN1C(=O)/C(=N\NC(=S)N(C)C)c3ccccc31)CC2 | cell membranes | < 5.00
COc1ccc(CCC(C)N2CCc3cc(OC)c(OC)cc3C2)cc1 (stereo not shown) |  | 9.23
O=C(NCCN1CCCCC1)c1cc(Br)ccc1OCCCF | cell membranes | 7.03
COc1ccc2ccn(CCCCN3Cc4cc(OC)c(OC)cc4C3)c2c1 | cell membranes | 8.02
